Active and inactive are the calls of the source. The calls are words filed in the database; no cut-off is given here.
Legend:
[1] = molecular target: Calcium/calmodulin-dependent protein kinase type II subunit gamma (Homo sapiens) (UniProt Q13555); test: Inhibition of CaMK2g Lys2 labeling site in human Huh-7 cells at 1 uM by KiNativ Profiling analysis relative to control; assay type: cell-based
[2] = molecular target: T1, Acylglycerol kinase, mitochondrial (Homo sapiens) (UniProt Q53H12); test: Inhibition of AGK ATP labeling site in human Huh-7 cell lysate at 1 uM by KiNativ Profiling analysis relative to control; assay type: subcellular
T1 sequence (whole entry): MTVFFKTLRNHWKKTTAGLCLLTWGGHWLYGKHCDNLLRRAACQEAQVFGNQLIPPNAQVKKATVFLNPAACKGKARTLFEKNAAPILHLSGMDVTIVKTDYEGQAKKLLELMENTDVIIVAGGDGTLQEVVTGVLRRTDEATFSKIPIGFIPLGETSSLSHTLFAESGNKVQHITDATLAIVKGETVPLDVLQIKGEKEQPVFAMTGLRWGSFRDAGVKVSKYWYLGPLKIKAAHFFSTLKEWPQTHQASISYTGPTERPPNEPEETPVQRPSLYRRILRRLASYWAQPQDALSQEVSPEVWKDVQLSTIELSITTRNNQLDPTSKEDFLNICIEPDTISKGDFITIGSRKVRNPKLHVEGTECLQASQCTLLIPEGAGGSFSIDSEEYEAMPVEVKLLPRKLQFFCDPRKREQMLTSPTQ

[3] = molecular target: Protein-tyrosine kinase 6 (Homo sapiens) (UniProt Q13882); test: Inhibition of BRK (unknown origin) at 1 uM by Ambit Kinomescan binding assay relative to control; values are per cent of control
[4] = molecular target: Tyrosine-protein kinase receptor TYRO3 (Homo sapiens) (UniProt Q06418); test: Inhibition of TYRO3 (unknown origin) at 1 uM by Ambit Kinomescan binding assay relative to control
[5] = molecular target: Serine/threonine-protein kinase PknB (Mycobacterium tuberculosis) (UniProt P9WI81); test: Inhibition of Mycobacterium tuberculosis PKNB at 1 uM by Ambit Kinomescan binding assay relative to control
In short: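 In vitro ATP-site competition binding assay against a panel of over 420 kinases (KinomeScan), with compound tested at 10 or 1 μM.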

[6] = molecular target: Casein kinase I isoform epsilon (Homo sapiens) (UniProt P49674); test: Inhibition of CK1epsilon Lys2 labeling site in human A-375 cells at 5 uM by KiNativ Profiling analysis relative to control; assay type: cell-based
[7] = molecular target: RAF proto-oncogene serine/threonine-protein kinase (Homo sapiens, UniProt P04049); test: Inhibition of RAF1 (unknown origin) Lys2 labeling site by KiNativ Profiling analysis
[8] = molecular target: RAC-beta serine/threonine-protein kinase (Homo sapiens) (UniProt P31751); test: Inhibition of AKT2 ATP Loop labeling site in human A-375 cells at 5 uM by KiNativ Profiling analysis relative to control; assay type: cell-based
[9] = molecular target: T2, EKC/KEOPS complex subunit TP53RK (Homo sapiens) (UniProt Q96S44); test: Inhibition of PRPK ATP Loop labeling site in human A-375 cells at 0.05 uM by KiNativ Profiling analysis relative to control; assay type: cell-based
T2 sequence (whole entry): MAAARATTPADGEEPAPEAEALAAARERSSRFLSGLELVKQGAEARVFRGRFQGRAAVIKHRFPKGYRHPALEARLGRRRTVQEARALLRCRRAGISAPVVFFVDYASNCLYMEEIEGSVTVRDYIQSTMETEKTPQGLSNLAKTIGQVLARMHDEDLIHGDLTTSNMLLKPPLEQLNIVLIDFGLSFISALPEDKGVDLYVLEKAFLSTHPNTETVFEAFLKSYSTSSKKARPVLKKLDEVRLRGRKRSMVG

[10] = molecular target: Serine/threonine-protein kinase PLK3 (Homo sapiens) (UniProt Q9H4B4); test: Inhibition of PLK3 (unknown origin) at 1 uM by Ambit Kinomescan binding assay relative to control; values are per cent of control
[11] = test system: Epidermal growth factor receptor (Homo sapiens), P00533 [UNDEFINED MUTATION]; settings: dose 10.0 µM
[12] = molecular target: Mitogen-activated protein kinase kinase kinase 1 (Homo sapiens) (UniProt Q13233); test: Inhibition of MAP3K1 Lys2 labeling site in human A-375 cells at 5 uM by KiNativ Profiling analysis relative to control; assay type: cell-based
[13] = molecular target: Tyrosine-protein kinase Fer (Homo sapiens, UniProt P16591); test: Inhibition of FER Lys1 labeling site harbouring DKTSVAVKTCKEDLPQELK in human A-375 cells at 0.05 uM by KiNativ Profiling analysis relative to control; assay type: cell-based
[14] = molecular target: Serine/threonine-protein kinase 10 (Homo sapiens) (UniProt O94804); test: Inhibition of LOK Lys1 labeling site harbouring ETGALAAAKVIETK in human A-375 cells at 5 uM by KiNativ Profiling analysis relative to control; assay type: cell-based
[15] = molecular target: Phosphatidylinositol 4-phosphate 3-kinase C2 domain-containing subunit beta (Homo sapiens) (UniProt O00750); test: Inhibition of PIK3C2B ATP labeling site in human Huh-7 cells at 1 uM by KiNativ Profiling analysis relative to control; assay type: cell-based
[16] = molecular target: MAP/microtubule affinity-regulating kinase 4 (Homo sapiens) (UniProt Q96L34); test: Inhibition of MARK4 (unknown origin) at 10 uM by Ambit Kinomescan binding assay
[17] = molecular target: T3, Serine/threonine-protein kinase STK11 (Homo sapiens) (UniProt Q15831); test: Inhibition of LKB1 K2 labeling site in human Huh-7 cells at 10 uM by KiNativ Profiling analysis relative to control; assay type: cell-based
T3 sequence (whole entry): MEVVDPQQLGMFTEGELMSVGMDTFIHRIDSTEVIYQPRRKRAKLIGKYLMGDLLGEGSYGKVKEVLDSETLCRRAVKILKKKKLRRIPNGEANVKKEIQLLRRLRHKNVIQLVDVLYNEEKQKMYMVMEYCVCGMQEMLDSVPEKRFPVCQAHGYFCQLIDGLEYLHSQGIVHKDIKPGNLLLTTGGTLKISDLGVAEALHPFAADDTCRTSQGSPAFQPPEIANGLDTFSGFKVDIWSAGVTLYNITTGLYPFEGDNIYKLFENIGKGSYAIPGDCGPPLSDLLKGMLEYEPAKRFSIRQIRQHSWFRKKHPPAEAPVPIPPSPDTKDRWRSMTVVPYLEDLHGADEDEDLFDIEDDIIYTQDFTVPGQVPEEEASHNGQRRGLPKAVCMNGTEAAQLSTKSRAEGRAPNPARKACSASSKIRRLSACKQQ

MEF = test: Inhibition of IL-1alpha induced p38 phosphorylation level in mouse MEF cells preincubated for 1 hr followed by IL-1 alpha stimulation and measured after 30 mins by Western blot analysis; assay type: functional, cell-based; settings: dose 0.01-10 µM
[18] = test system: Mast/stem cell growth factor receptor Kit (Homo sapiens), P10721 [V559D,V654A]; test: Inhibition of KIT V559D/V654A double mutant (unknown origin) at 10 uM by Ambit Kinomescan binding assay relative to control

Casein kinase I isoform epsilon (Homo sapiens), sequence (P49674 whole entry, looked up, canonical isoform): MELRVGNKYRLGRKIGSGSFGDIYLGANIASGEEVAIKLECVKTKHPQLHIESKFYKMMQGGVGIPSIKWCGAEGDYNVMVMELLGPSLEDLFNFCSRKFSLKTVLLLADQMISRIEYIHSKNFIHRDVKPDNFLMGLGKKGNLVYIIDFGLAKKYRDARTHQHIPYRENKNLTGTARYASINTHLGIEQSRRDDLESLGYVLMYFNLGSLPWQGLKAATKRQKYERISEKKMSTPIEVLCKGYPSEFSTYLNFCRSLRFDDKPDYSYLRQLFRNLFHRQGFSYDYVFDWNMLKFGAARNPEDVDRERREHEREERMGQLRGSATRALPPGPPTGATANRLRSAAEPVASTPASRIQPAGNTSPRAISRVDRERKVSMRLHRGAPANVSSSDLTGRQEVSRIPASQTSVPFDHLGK
Mitogen-activated protein kinase kinase kinase 1 (Homo sapiens), sequence (Q13233 whole entry): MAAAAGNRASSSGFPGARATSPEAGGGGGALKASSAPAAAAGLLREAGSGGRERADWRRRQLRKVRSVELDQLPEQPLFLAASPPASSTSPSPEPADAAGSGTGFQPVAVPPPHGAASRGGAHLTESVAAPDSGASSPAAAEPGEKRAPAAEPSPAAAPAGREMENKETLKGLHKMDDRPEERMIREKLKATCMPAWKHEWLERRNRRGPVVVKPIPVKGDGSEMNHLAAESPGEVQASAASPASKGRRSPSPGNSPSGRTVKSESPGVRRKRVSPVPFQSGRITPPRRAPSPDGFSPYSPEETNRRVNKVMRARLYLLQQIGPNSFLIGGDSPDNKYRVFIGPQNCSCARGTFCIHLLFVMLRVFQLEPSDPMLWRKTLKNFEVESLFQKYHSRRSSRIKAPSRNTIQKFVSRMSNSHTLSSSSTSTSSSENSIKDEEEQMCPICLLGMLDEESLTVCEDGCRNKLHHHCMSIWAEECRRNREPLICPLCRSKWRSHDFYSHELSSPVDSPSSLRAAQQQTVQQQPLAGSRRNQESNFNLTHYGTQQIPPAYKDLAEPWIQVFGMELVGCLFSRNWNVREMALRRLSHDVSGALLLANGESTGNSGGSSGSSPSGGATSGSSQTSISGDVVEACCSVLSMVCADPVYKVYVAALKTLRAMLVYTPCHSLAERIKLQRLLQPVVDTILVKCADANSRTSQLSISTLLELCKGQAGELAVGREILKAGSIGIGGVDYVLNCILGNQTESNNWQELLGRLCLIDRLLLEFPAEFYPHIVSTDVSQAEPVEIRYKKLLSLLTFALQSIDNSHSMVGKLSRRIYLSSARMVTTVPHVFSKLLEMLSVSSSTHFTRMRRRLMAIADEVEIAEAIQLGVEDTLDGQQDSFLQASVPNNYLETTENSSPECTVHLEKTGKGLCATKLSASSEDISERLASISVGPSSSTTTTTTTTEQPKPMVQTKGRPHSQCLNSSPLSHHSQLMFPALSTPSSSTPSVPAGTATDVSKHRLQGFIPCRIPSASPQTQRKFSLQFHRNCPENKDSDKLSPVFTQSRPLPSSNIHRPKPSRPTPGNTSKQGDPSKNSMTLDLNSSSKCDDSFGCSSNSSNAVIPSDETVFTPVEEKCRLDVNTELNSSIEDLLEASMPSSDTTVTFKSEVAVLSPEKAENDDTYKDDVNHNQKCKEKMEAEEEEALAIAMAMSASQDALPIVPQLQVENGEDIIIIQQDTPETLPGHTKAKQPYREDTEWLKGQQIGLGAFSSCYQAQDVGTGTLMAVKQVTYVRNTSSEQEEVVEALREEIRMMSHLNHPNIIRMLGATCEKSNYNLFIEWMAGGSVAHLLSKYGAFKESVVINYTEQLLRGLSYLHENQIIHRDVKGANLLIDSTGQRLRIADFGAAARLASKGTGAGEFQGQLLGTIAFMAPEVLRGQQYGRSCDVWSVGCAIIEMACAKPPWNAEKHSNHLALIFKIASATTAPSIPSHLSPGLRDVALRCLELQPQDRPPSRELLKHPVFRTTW
Serine/threonine-protein kinase 10 (Homo sapiens), sequence (O94804 whole entry, looked up, the tested form may be a part): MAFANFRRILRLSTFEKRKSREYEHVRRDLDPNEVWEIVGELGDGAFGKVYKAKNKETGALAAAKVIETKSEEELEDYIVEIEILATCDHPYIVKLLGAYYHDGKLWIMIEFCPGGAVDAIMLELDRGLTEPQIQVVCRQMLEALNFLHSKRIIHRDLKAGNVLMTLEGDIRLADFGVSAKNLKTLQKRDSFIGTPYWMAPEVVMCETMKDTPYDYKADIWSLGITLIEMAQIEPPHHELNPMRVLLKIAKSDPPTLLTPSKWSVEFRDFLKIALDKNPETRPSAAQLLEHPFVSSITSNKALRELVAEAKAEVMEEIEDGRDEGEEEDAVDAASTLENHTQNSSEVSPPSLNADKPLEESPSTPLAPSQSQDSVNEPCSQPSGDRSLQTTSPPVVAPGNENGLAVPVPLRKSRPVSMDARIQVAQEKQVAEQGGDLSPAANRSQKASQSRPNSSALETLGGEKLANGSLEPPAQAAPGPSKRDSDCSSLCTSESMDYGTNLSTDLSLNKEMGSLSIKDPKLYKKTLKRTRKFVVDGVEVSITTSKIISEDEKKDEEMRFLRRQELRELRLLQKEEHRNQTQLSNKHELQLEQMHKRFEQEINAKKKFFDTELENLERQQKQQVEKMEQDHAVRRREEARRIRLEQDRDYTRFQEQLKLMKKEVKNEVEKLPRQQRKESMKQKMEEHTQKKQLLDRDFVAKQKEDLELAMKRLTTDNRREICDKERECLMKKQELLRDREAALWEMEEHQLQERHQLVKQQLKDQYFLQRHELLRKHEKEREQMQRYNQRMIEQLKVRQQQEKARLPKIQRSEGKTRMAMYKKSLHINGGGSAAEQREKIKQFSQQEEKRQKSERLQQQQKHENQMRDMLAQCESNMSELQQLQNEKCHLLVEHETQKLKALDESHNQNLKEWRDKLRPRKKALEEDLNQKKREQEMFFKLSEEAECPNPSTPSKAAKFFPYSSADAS
Tyrosine-protein kinase Fer, sequence (P16591 whole entry, looked up): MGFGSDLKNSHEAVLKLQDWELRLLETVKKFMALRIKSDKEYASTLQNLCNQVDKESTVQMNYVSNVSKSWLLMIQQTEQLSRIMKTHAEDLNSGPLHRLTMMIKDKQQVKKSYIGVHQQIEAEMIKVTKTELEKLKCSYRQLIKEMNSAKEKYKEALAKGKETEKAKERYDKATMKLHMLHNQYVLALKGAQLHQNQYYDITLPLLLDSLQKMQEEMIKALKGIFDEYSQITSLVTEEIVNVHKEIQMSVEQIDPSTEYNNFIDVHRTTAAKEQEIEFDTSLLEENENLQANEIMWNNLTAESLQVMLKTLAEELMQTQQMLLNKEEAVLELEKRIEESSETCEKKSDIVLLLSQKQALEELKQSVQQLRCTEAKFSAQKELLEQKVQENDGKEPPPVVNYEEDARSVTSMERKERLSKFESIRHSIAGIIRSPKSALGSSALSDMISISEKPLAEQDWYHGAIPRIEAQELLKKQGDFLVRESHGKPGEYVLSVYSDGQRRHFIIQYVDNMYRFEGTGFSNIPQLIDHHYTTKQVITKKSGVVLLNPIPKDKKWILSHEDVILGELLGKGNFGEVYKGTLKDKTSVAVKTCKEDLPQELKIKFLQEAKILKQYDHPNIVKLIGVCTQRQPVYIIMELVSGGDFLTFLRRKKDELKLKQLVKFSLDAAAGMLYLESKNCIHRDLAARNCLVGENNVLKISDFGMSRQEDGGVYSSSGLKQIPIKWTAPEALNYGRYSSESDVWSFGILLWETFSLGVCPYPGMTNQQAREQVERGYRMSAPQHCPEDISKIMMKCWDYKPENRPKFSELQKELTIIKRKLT
Serine/threonine-protein kinase PknB (Mycobacterium tuberculosis), sequence (P9WI81 whole entry): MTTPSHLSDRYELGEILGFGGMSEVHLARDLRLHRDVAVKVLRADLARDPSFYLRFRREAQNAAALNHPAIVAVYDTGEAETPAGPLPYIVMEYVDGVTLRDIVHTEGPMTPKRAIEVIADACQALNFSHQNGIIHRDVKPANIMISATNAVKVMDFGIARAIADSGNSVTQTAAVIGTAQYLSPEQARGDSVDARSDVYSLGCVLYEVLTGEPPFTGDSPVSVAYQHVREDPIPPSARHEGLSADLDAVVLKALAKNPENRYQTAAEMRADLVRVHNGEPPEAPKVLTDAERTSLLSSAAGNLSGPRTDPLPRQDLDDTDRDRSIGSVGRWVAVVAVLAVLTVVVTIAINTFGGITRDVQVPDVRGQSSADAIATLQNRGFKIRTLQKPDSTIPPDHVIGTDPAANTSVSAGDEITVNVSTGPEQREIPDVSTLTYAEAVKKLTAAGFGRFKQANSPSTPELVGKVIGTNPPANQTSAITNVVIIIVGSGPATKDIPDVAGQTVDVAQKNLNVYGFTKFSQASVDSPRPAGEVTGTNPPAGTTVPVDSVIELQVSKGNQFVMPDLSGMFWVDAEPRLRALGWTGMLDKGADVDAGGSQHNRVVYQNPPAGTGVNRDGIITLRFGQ
Calcium/calmodulin-dependent protein kinase type II subunit gamma (Homo sapiens), sequence (Q13555 whole entry): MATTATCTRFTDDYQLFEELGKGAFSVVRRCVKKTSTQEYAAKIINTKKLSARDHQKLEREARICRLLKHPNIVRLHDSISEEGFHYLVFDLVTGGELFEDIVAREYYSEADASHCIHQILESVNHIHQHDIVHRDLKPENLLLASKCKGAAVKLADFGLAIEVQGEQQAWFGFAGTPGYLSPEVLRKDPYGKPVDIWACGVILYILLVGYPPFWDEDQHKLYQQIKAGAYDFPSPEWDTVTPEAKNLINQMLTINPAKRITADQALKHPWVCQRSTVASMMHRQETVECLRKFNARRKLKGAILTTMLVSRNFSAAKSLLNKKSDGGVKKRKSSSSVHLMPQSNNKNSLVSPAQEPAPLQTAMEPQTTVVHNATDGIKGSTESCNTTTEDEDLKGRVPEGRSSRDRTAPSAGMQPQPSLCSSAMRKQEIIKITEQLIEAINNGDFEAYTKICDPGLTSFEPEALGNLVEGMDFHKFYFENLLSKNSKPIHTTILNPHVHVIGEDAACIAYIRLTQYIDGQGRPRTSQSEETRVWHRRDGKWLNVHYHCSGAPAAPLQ

`CNc1cc(Oc2cc(C(=O)Nc3cc(N4CCN(C)CC4)cc(C(F)(F)F)c3)ccc2C)ncn1` gave an inhibition [1] of 20.3% and an inhibition [2] of 3.4%.
Molecule `CCN1CCN(Cc2ccc(NC(=O)c3ccc(C)c(/C=C/c4cnc5[nH]ccc5c4OC)c3)cc2C(F)(F)F)CC1` has a residual activity [3] of 64%, an inhibition [4] of 76% and an inhibition [5] of 84%. For the same molecule, the inhibition [6] was 1.4%, the IC50 [7] was 3.31 µM and the inhibition [8] was 13.3%. For the same molecule, the inhibition [9] was -1.5% and the residual activity [10] was 100%.
Work on `CCN1CCN(Cc2ccc(NC(=O)c3ccc(C)c(Oc4ccnc5[nH]ccc45)c3)cc2C(F)(F)F)CC1` yielded an inhibition [11] of 1.2%, an inhibition [12] of 83.9% and an inhibition [13] of 62.8%. The inhibition [14] was 82.3%, the inhibition [15] was -9.4% and the inhibition [16] was “inactive”. For the same molecule, the inhibition [17] was 11.6%, the inhibition (MEF) was “Dose-Dependent Effect” and the inhibition [18] was 2.7%.
